# Experimental data collected from several papers.
# Htr2c: 5-hydroxytryptamine receptor 2C (Htr2c, Mus musculus, UniProt P34968)
# BACE1: Beta-secretase 1 (BACE1, Homo sapiens, UniProt P56817)
# HLA class I histocompatibility antigen, A alpha chain: HLA class I histocompatibility antigen, A alpha chain (Homo sapiens, UniProt P04439)
SMILES,target,assay,measurement,result
COc1cc(CCN)c(OC)cc1Br,Htr2c,"G protein activation, agonist, BRET",EC50,0.00427 µM
C=CCOc1ccc(C(=O)/C=C/c2ccc(OC)cc2)c(OS(C)(=O)=O)c1I,BACE1,"enzyme activity, inhibitor, fluorescence",IC50,48.1 µM
CCN(CC)C(=O)[C@@H]1C=C2c3cccc4[nH]cc(c34)C[C@H]2N(C)C1,"D(2) dopamine receptor (DRD2, Homo sapiens, UniProt P14416)","G protein activation, agonist, BRET",EC50,0.00158 µM
COc1cc(CCN)c(OC)cc1C#N,Htr2c,"G protein activation, agonist, BRET",EC50,0.2 µM
CC(C)C[C@H](NC(=O)[C@@H]1CCCN1C(=O)[C@H](Cc1c[nH]c2ccccc12)NC(=O)[C@H](CC(=O)O)NC(=O)[C@H](Cc1ccc(O)cc1)NC(=O)[C@@H](NC(=O)[C@@H](N)Cc1ccc(O)cc1)C(C)C)C(=O)N[C@H](C(=O)N[C@@H](Cc1ccccc1)C(=O)O)[C@@H](C)O,"HLA class I histocompatibility antigen, A alpha chain",cell-free assay,IC50,21.5 µM
C=CCOc1ccc(C(=O)/C=C/c2cccc(F)c2)c(OS(=O)(=O)c2ccc(OC)cc2)c1I,BACE1,"enzyme activity, inhibitor, fluorescence",IC50,21.6 µM
CCCC[C@H](NC(C)=O)C(=O)N[C@H]1CC(=O)NCCCC[C@@H](C(=O)N2CCC[C@@H]2C(=O)N[C@@H](C(=O)N2CCC[C@@H]2C(N)=O)C(C)C)NC(=O)[C@H](Cc2c[nH]c3ccccc23)NC(=O)[C@H](CCCNC(=N)N)NC(=O)[C@@H](Cc2ccccc2)NC(=O)[C@@H]2CCCN2C1=O,"Melanocyte-stimulating hormone receptor (MC1R, Homo sapiens, UniProt Q01726)","cAMP, agonist",EC50,0.000407 µM
CC(C)C[C@H](NC(=O)[C@@H](NC(=O)[C@H](CCCCN)NC(=O)[C@H](CC(=O)O)NC(=O)[C@H](Cc1ccc(O)cc1)NC(=O)[C@H](C)NC(=O)[C@@H](N)CCCNC(=N)N)[C@@H](C)O)C(=O)N[C@@H](Cc1ccc(O)cc1)C(=O)N[C@@H](Cc1ccccc1)C(=O)O,"HLA class I histocompatibility antigen, A alpha chain",cell-free assay,IC50,0.015 µM
